Laboratory results from ChEMBL document CHEMBL4689842, “EUbOPEN Chemogenomics Library wave 1” (2021).

What was measured:
HEK-293T = experiment: Multiplex assay against HEK293T; type: toxicity, cell-based; conditions: human;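 for Population Tubulin-Different-Phenotype (%): share of the cells with healthy nuclei that show this phenotype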
In short: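 With compound added, live cells were imaged on a CQ1 microscope at 37°C and 5% CO2; staining with Hoechst33342, BioTracker Green Microtubule Cytoskeleton Dye, MitoTracker Red and Annexin V Alexa Fluor 680 had been done at seeding. The CellPathfinder machine-learning gating scheme split cells into Hoechst high-intensity objects or normal cells, normal cells into healthy, pyknosed or fragmented nuclei, and pyknosed cells into mitotic or apoptotic. The tubulin, mitochondrial-mass and membrane-permeability phenotypes are per cents of healthy-nucleus cells.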

Fibroblast = experiment: Incucyte cell viability with human fibroblast; type: toxicity, cell-based; conditions: 10 µM, compound concentration 10 uM; note: filed as whole numbers so only -1 and 0 and 1 occur
[1] = 12 h, 1 µM, compound concentration 1 uM, replicate 1
[2] = 12 h, 1 µM, compound concentration 1 uM, replicate 2
[3] = 12 h, 10 µM, compound concentration 10 uM, replicate 1
[4] = 12 h, 10 µM, compound concentration 10 uM, replicate 2
[5] = 24 h, 1 µM, compound concentration 1 uM, replicate 1
[6] = 24 h, 1 µM, compound concentration 1 uM, replicate 2
[7] = 24 h, 10 µM, compound concentration 10 uM, replicate 1
[8] = 24 h, 10 µM, compound concentration 10 uM, replicate 2
[9] = 48 h, 1 µM, compound concentration 1 uM, replicate 1
[10] = 48 h, 1 µM, compound concentration 1 uM, replicate 2
[11] = 48 h, 10 µM, compound concentration 10 uM, replicate 1
[12] = 48 h, 10 µM, compound concentration 10 uM, replicate 2

## Cl.Cl.Nc1ncnc2c1c(-c1cccc(OCc3ccccc3)c1)cn2[C@H]1C[C@@H](CN2CCC2)C1
HEK-293T; [1]
  Population Apoptotic (%): 69%
  Population Fragmented Nuclei (%): 13%
  Population Healthy Nuclei (%): 17%
  Population Hoechst High Intensity Objects (%): 24%
  Population Membrane Permeable-Phenotype (%): 5%
  Population Mitochondria Different-Phenotype (%): 94%
  Population Mitotic Cells (%): 30%
  Population Normal (%): 75%
  Population Pyknosed Nuclei (%): 68%
  Population Tubulin-Different-Phenotype (%): 88%
  Total Cell Count: 270
HEK-293T; [2]
  Population Apoptotic (%): 56%
  Population Fragmented Nuclei (%): 5%
  Population Healthy Nuclei (%): 23%
  Population Hoechst High Intensity Objects (%): 10%
  Population Membrane Permeable-Phenotype (%): 2%
  Population Mitochondria Different-Phenotype (%): 97%
  Population Mitotic Cells (%): 43%
  Population Normal (%): 89%
  Population Pyknosed Nuclei (%): 71%
  Population Tubulin-Different-Phenotype (%): 97%
  Total Cell Count: 199
HEK-293T; [3]
  Population Fragmented Nuclei (%): 18%
  Population Healthy Nuclei (%): 12%
  Population Hoechst High Intensity Objects (%): 20%
  Population Membrane Permeable-Phenotype (%): 3%
  Population Mitochondria Different-Phenotype (%): 100%
  Population Normal (%): 79%
  Population Pyknosed Nuclei (%): 69%
  Population Tubulin-Different-Phenotype (%): 84%
  Total Cell Count: 264
HEK-293T; [4]
  Population Apoptotic (%): 95%
  Population Fragmented Nuclei (%): 21%
  Population Healthy Nuclei (%): 6%
  Population Hoechst High Intensity Objects (%): 23%
  Population Membrane Permeable-Phenotype (%): 9%
  Population Mitochondria Different-Phenotype (%): 81%
  Population Mitotic Cells (%): 4%
  Population Normal (%): 77%
  Population Pyknosed Nuclei (%): 71%
  Population Tubulin-Different-Phenotype (%): 54%
  Total Cell Count: 213
HEK-293T; [5]
  Population Apoptotic (%): 70%
  Population Fragmented Nuclei (%): 14%
  Population Healthy Nuclei (%): 18%
  Population Hoechst High Intensity Objects (%): 25%
  Population Membrane Permeable-Phenotype (%): 0%
  Population Mitochondria Different-Phenotype (%): 100%
  Population Mitotic Cells (%): 29%
  Population Normal (%): 75%
  Population Pyknosed Nuclei (%): 67%
  Total Cell Count: 260
HEK-293T; [6]
  Population Apoptotic (%): 67%
  Population Fragmented Nuclei (%): 7%
  Population Healthy Nuclei (%): 43%
  Population Hoechst High Intensity Objects (%): 5%
  Population Membrane Permeable-Phenotype (%): 4%
  Population Mitochondria Different-Phenotype (%): 93%
  Population Mitotic Cells (%): 32%
  Population Normal (%): 94%
  Population Pyknosed Nuclei (%): 49%
  Population Tubulin-Different-Phenotype (%): 91%
  Total Cell Count: 213
HEK-293T; [7]
  Population Apoptotic (%): 92%
  Population Fragmented Nuclei (%): 17%
  Population Healthy Nuclei (%): 9%
  Population Hoechst High Intensity Objects (%): 22%
  Population Membrane Permeable-Phenotype (%): 0%
  Population Mitochondria Different-Phenotype (%): 100%
  Population Mitotic Cells (%): 7%
  Population Normal (%): 77%
  Population Pyknosed Nuclei (%): 73%
  Population Tubulin-Different-Phenotype (%): 80%
  Total Cell Count: 278
HEK-293T; [8]
  Population Apoptotic (%): 100%
  Population Fragmented Nuclei (%): 23%
  Population Healthy Nuclei (%): 11%
  Population Hoechst High Intensity Objects (%): 26%
  Population Membrane Permeable-Phenotype (%): 5%
  Population Mitochondria Different-Phenotype (%): 89%
  Population Mitotic Cells (%): 0%
  Population Normal (%): 73%
  Population Pyknosed Nuclei (%): 64%
  Population Tubulin-Different-Phenotype (%): 68%
  Total Cell Count: 227
HEK-293T; [9]
  Population Apoptotic (%): 74%
  Population Fragmented Nuclei (%): 20%
  Population Healthy Nuclei (%): 21%
  Population Hoechst High Intensity Objects (%): 30%
  Population Membrane Permeable-Phenotype (%): 0%
  Population Mitochondria Different-Phenotype (%): 97%
  Population Mitotic Cells (%): 25%
  Population Normal (%): 70%
  Population Pyknosed Nuclei (%): 57%
  Population Tubulin-Different-Phenotype (%): 78%
  Total Cell Count: 250
HEK-293T; [10]
  Population Apoptotic (%): 64%
  Population Fragmented Nuclei (%): 6%
  Population Healthy Nuclei (%): 71%
  Population Hoechst High Intensity Objects (%): 11%
  Population Membrane Permeable-Phenotype (%): 1%
  Population Mitochondria Different-Phenotype (%): 87%
  Population Mitotic Cells (%): 35%
  Population Normal (%): 88%
  Population Pyknosed Nuclei (%): 22%
  Population Tubulin-Different-Phenotype (%): 93%
  Total Cell Count: 263
HEK-293T; [11]
  Population Apoptotic (%): 93%
  Population Fragmented Nuclei (%): 25%
  Population Healthy Nuclei (%): 1%
  Population Hoechst High Intensity Objects (%): 19%
  Population Membrane Permeable-Phenotype (%): 0%
  Population Mitochondria Different-Phenotype (%): 100%
  Population Mitotic Cells (%): 6%
  Population Normal (%): 80%
  Population Pyknosed Nuclei (%): 73%
  Population Tubulin-Different-Phenotype (%): 33%
  Total Cell Count: 315
HEK-293T; [12]
  Population Apoptotic (%): 98%
  Population Fragmented Nuclei (%): 34%
  Population Healthy Nuclei (%): 17%
  Population Hoechst High Intensity Objects (%): 12%
  Population Mitotic Cells (%): 1%
  Population Normal (%): 87%
  Population Pyknosed Nuclei (%): 48%
  Population Tubulin-Different-Phenotype (%): 88%
  Total Cell Count: 234
Fibroblast; 6 h, replicate number 1, timepoint 6 hours
  Growth Rate: 0
Fibroblast; 12 h, replicate number 1, timepoint 12 hours
  Growth Rate: 0
Fibroblast; 18 h, replicate number 1, timepoint 18 hours
  Growth Rate: 0
Fibroblast; 24 h, replicate number 1, timepoint 24 hours
  Growth Rate: 0
